Experimental data: article PMC9839614 (Cancer cell, 2022)

How the values were obtained:
[1] = first-in-human study, advanced solid tumors; cited from earlier work
MOLM-13 parental cells = experiment: Drug treatment IC50 measurement; format: cell-based; conditions: Homo sapiens, MOLM-13, read-out: IC50 (cell viability)
Summary of the method: (§1)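 MOLM-13 cells (parental or venetoclax-resistant) were plated and exposed to the test compound across a range of concentrations, with at least three technical replicates per concentration per cell line. Viability was read by CellTiter-Glo luminescence. IC50 was calculated from technical triplicates within each experiment, over n=3 experiments, and reported as mean with SEM.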

[2] = tested on: venetoclax-resistant MOLM-13 cell lines; experiment: Drug treatment IC50 measurement; format: cell-based, human
Summary of the method: as §1

[3] = tested on: RNA splicing in MOLM-13 cells; experiment: RNA-seq alternative splicing analysis; format: cell-based, human; conditions: 48 hours, SM09419 100 nM, venetoclax 10 nM
Summary of the method: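 Total RNA was extracted from MOLM-13 cells with an RNeasy column kit for RNA-seq. Before downstream analysis, FASTQ reads were trimmed of sequencing adapters and of low-quality reads (Q<15).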

IC50 ([2]; Homo sapiens, MOLM-13, 504 h, read-out: IC50 (cell viability)) [µM]	Compound	Grade 3 anemia rate [1] [%]	IC50 (MOLM-13 parental cells) [µM]	IC50 of resistant cell lines relative to parental cells ([2]; venetoclax-resistant vs parental MOLM-13)	Effect on RNA splicing [3]
	CN1CCN(c2cc(C(=O)Nc3cc4cc(-c5cnn(C)c5)ccc4cn3)ccn2)CC1 [Cirtuvivint]	< 15			
> 0.099	CC1(C)CCC(CN2CCN(c3ccc(C(=O)NS(=O)(=O)c4ccc(NCC5CCOCC5)c([N+](=O)[O-])c4)c(Oc4cnc5[nH]ccc5c4)c3)CC2)=C(c2ccc(Cl)cc2)C1 [venetoclax]		~0.015	approximately six times greater	no significant effects on RNA splicing
